High-throughput results deposited in PubChem BioAssay by several laboratories.
Most compounds without a hit are left out; they make up all but 3.9% or so of the library.
HSF1 inhib: HSF1 inhibition. NIH3T3-HGL HSE-luciferase, MG132-induced, luminescence 8 h; stronger effect = lower value. activity change, negative = inhibition, % at 7.5 µM (by protocol). actives 0.77% (n = 300,000). AID 2098;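 active means more than half of replicate wells show activity change below -50%, luminescence cut by over half; inconclusive means some wells, but at most half, below -50%; inactive means no replicate well below -50%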;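 further: luciferase reports HSF-1 transcriptional activity via heat shock element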
HSF1 activator: increases HSF-1 driven luciferase reporter signal | NIH3T3-HGL HSF-1 luciferase reporter, MG132, 8 h; 100% = twice DMSO control signal | activation, % at 9 µM | actives 1.7% (n = 300,000) | AID 504408;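 active means mean replicate activation of at least 50% with a set share of replicates each reaching 50%; inconclusive means only one of those two conditions met; inactive means mean below 50% and too few replicates reaching it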
NS3 helicase inh: inhibitors of Hepatitis C virus NS3 helicase; NS3 helicase DNA unwinding, Cy5 molecular beacon fluorescence; inhibition, % at 10.9 µM; actives 0.56% (n = 290,000); AID 1800;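 active means inhibition above the mean of all tested compounds plus 3 SD, set per campaign, cut at about 35% in these data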
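System: NS3 helicase fragment of HCV / Schedule: 1 h at 25 °C / Control set: DMSO alone as 0% and 110 µM thioflavine S as 100% / Reagent: Cy5/quencher beacon DNA duplex and ATP to start / Technique: Cy5 fluorescence / Replication: singlicate / Evaluation: % inhibition of end-to-start signal ratio versus controls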
HSP90 inh: inhibitors of HSP90 luciferase refolding in rabbit reticulocyte lysate | actives 0.91% (n = 290,000) | inhibition, % at 5.6 µM | AID 1789 | luciferase refolding luminescence, 3 h;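 active means inhibition above the screen-wide mean plus 3 SD, computed separately per campaign, cut at about 16% in these data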;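 further: inhibitors lower the luminescence because luciferase stays unfolded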
DNA FID counter: fluorescent intercalator displacement, NS3 helicase counter-screen; DNA fluorescent intercalator displacement, fluorescence; inhibition, % at 7.9 µM; actives 0.17% (n = 290,000); AID 1845; in the data active means inhibition above about 37%;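 further: higher means more ethidium bromide displaced from hairpin DNA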
HCV core dimer: HCV core protein dimerization inhibition. inhibition, % at 5 µM. actives 0.33% (n = 300,000). AID 1899. TR-FRET GST/Flag-core106 dimerization, 1536-well;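 active means inhibition above the mean of all tested compounds plus 3 SD, set per screening campaign, cut at about 45% in these data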
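test system = GST/Flag-tagged HCV core106 proteins | probe or stimulus = Eu donor and XL665 acceptor anti-tag antibodies | times = compound-protein-antibody incubation 4 h at 22.5 °C | signal = TR-FRET, excitation 340 nm, emission 617 and 671 nm | measure = percent inhibition of core106 dimerization signal | controls = wells lacking GST-core106 and wells with excess unlabelled core106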
Each line names hits and unclear results; the compound was inactive in the other large screens.

Cc1cccc(N2CCN(C(=O)CSc3ccsc3[N+](=O)[O-])CC2C)c1 (centres undefined)	HCV core dimer 57.0
O=C(COC(=O)c1ccc(Br)o1)NCc1ccco1	none
c1coc(CN(Cc2cccs2)Cc2nnnn2C2CCCCC2)c1	none
Brc1c(CSc2nc3ccccc3s2)nc2ncccn12	HSF1 activator 66
CC(C)CC(=O)Nc1ccc(-c2cn3ccsc3n2)cc1	none (no result: HSF1 inhib, HSF1 activator)
COc1ccccc1Nc1cc(C(=O)N2CCc3ccccc3C2)c2ccccc2n1	none
O=C(Nc1ccc(F)cc1)N1CCOCC1	HSF1 inhib -53
COc1ccc(NC2=C(Cl)C(=O)N(CCc3ccccc3)C2=O)cc1	HSF1 activator 59
O=C(Nc1c(S(=O)(=O)c2ccc(Cl)cc2)csc1Br)c1ccccc1Cl	HSF1 activator 54.3
O[C@@H]1C2CCCC1[C@]1(O)CCCCC1C2 (some centres undefined)	HSF1 activator 53
CCOc1cc(N2CCOCC2)c(OCC)cc1NC(=O)COc1ncnc2ccccc12	none
O=C(Nc1ccc(N2CCN(C(=O)c3ccco3)CC2)cc1)c1ccco1	none
CCOC(=O)c1cnc2c(C)cc(Cl)cc2c1NCCCN1CCOCC1	DNA FID counter 45.9
CN(C)C(=O)CSc1cnc2ccccc2n1	none
CC(C)OC(=O)n1c(=S)oc2ccccc21	none
Cc1cccc(-c2cccc(NC(=O)C3CCCN(C(=O)c4csc(C)n4)C3)c2)c1 (centres undefined)	HSF1 activator 60
CCC(=O)Nc1cccc(NC(=S)NC(=O)c2ccc(C)cc2)c1	none
COC(=O)c1sccc1NC(=O)Nc1ccccc1F	HSF1 activator 58.3
O=C(/C=C/c1ccc(Br)cc1)NC(=O)c1ccccc1O	HSF1 activator 161
COc1nc(C)ccc1-c1noc(-c2cccs2)n1	HSF1 activator 61.7
Cc1ccc(C(=O)Nc2nc(-c3ccc([N+](=O)[O-])cc3)cs2)o1	HCV core dimer 52
Cc1ccc(C(=O)/C=C/N(C)C)o1	none
O=C(Nc1nc2ccccc2[nH]1)c1cccc(Br)c1	none
COC(=O)c1ccc(C(=O)OC)c(NC(=O)C(C)(C)C)c1	HSF1 activator 67
CNC(=O)c1nnsc1S(=O)c1ccc(Cl)cc1 (centres undefined)	HSF1 activator 73.0 (no result: HCV core dimer)
CC(=O)NC(=S)Nc1cccc(S(=O)(=O)NC2=NCCC2)c1	HSF1 inhib -75.8
Cc1ccccc1OCC(=O)Nc1ccc([N+](=O)[O-])cc1	HSF1 inhib -70.3
N/C(=C\C(=O)c1cc(Cl)ccc1O)C(Cl)(Cl)Cl	HSF1 activator 209
N/C(Cc1ccc(Cl)cc1Cl)=N\OC(=O)c1ccccc1F	HSF1 activator 68.2
NC(=O)c1ccc(NC(=O)CSc2nnc(-c3ccncc3)n2Cc2ccco2)cc1	none
COc1ccc(NC(=O)/C(C#N)=C/c2ccc(Br)o2)cc1	none
C[C@@H](C(=O)Nc1ccc2c(c1)OCO2)n1c(=O)[nH]c2ccccc2c1=O	none
O=C1CC(c2ccc(Cl)c([N+](=O)[O-])c2)c2ccc3ccccc3c2N1 (centres undefined)	HSF1 inhib -64.8
c1ccc(-c2ncc(-c3ccn[nH]3)s2)cc1	HSF1 activator 53
Cc1ccccc1-c1nc2ccccc2c(=O)n1/N=C/c1ccc([N+](=O)[O-])cc1	none (no result: NS3 helicase inh, HSP90 inh, DNA FID counter)
CC1=NN(c2ccccc2)C(=O)/C1=C/c1c(O)n(-c2ccc(F)c(Cl)c2)[nH]c1=O	DNA FID counter 41
Cc1ccccc1NC(=O)c1nc[nH]c1C(=O)NCc1ccccc1	HSF1 activator 59
O=C(Cc1ccc2c(c1)CCCC2)Nc1ccc2ccccc2c1	HSF1 activator 57
O=C1N/C(=C/c2ccc(N3CCOCC3)o2)C(=O)N1c1cccc(Cl)c1	HSF1 activator 125
COc1ccc(NC(=O)CCNC(=O)Cn2ccc3ccccc3c2=O)cc1OC	none
Cc1nn(Cc2c(F)cccc2Cl)c(C)c1NC(=O)C1CC1	none
CCc1ccc(-n2c(=S)sc3c(=O)n(-c4ccccc4)c(SCC(=O)O)nc32)cc1	none
Cc1cccc(NC(=O)c2sc3nc(-c4ccc(F)cc4)cn3c2C)n1	none
COc1ccccc1N1CCN(CC(O)COCCOc2ccc(Br)cc2)CC1 (centres undefined)	none
COC(=O)c1ccc(CSc2nc3ccccc3o2)cc1	none
COc1cc2c(cc1OC)C1(Nc3c-2c(Cc2ccccc2)nn3-c2ccccc2)C(=O)Nc2ccccc21 (centres undefined)	HCV core dimer 58
CN1CCN(Cc2c(O)ccc3cc(Br)ccc23)CC1	HSF1 activator 134
CC(=O)N(C)C1=C(N2CCOCC2)C(=O)c2ccccc2C1=O	none
CC1CCN(CCCNC(=O)CN2C(=O)CSc3ccc(S(=O)(=O)N4CCC(C)CC4)cc32)CC1	DNA FID counter 45
O=C1CS(=O)(=O)c2ccccc2N1	none
c1ccc(CSc2ncnc3c2cnn3-c2ccccc2)cc1	HSF1 inhib -59.2
O=C(NC(=S)NCC1CCCO1)c1ccc(Cl)cc1 (centres undefined)	none
NS(=O)(=O)c1cccc(C(=O)NC2CCSc3ccccc32)c1 (centres undefined)	none
CCNS(=O)(=O)c1ccc(CCC(=O)N2CCN(c3ccccc3F)CC2)cc1	none
O=C(CNC(=O)c1ccccc1F)NCc1cccnc1	none
CC(C)(C)CC(=O)Nc1ccc(-c2cn3cccnc3n2)cc1	none
COc1cc(OC)cc(-c2nnc(Nc3nc4c(F)cccc4s3)o2)c1	none
COc1ccc(-c2cc(C(=O)OCC(=O)c3cccc([N+](=O)[O-])c3)c3cc(C)ccc3n2)cc1	none
COc1ccccc1NS(=O)(=O)c1cn(C)cn1	none
CCc1nnc(N/N=C/c2ccc(O)c(OC)c2)n1N	none
CC12CCC(C/C1=N\N=C1\NC(=O)/C(=C\c3ccc(Cl)cc3)S1)C2(C)C (centres undefined)	HSF1 inhib -94
CC1(C)CC(=O)C(CCC(=O)c2ccccc2)C(C)(C)N1 (centres undefined)	HSF1 inhib -86
CN1CCC(OC(=O)COc2ccccc2)CC1	none
CCOc1ccc(-c2nc(CSCC(=O)NCc3ccco3)c(C)o2)cc1	HSF1 inhib -72
Cc1cc(/C=C2/C(=O)NN(c3ccccc3)C2=O)c(C)n1-c1ccc(O)cc1	HSF1 inhib -69.2
CC1=C([N+](=O)[O-])C(c2ccccc2)C2=C(N1)c1ccccc1C2=O (centres undefined)	HSF1 activator 57
O=C1SCC(c2ccccc2)=NN1Cc1ccccc1	HSF1 inhib -59
O=[N+]([O-])c1cccc(CSc2nc3ccccc3[nH]2)c1	none
CC(C)(C)N(NS(=O)(=O)c1ccc(F)cc1)c1ccccc1	HSF1 activator 57
